The record followed here is the array DNA melting data of Ke et al. (doi:10.1101/2024.01.08.574731).

A short description of data set [1]: melting temperature; fluorescence melt of hairpins on a sequencing array, two-state fit, raised by 9.35 °C to match UV melts. The note with it: sodium 0.088 M. In short, it runs like this:
(§1)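 Cy3 signals were normalised both to pre-quench Cy3 and to control constructs. They came from library hairpins carrying annealed Cy3 and quencher oligos on a sequenced MiSeq flow cell, imaged in 50 mM Na-HEPES pH 8.0, 25 mM NaCl, in 2.5 °C steps up to 60 °C. Bootstrapped two-state fits gave melting temperature and folding enthalpy, and four replicates were combined by inverse variance. Fitted temperatures were then raised by 9.35 °C to match UV melts.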

Data set [2] is described as follows: folding enthalpy; higher = less favourable; fluorescence melt of hairpins on a sequencing array, two-state fit. The note with it: sodium 0.088 M. Put shortly:
as §1

GATCGGCAACCCGATC ((((((....)))))): the Tm in data set [1] is 54.4 °C. In data set [2], the folding enthalpy was -38.5 kcal/mol.
For GATCAGTCTCCTGATC ((((((....)))))), in that order: 49.4 °C and -39.1 kcal/mol.
In the case of GCGGTTGGCCGC ((((....)))), the Tm in data set [1] was determined as 64.8 °C. Also, the folding enthalpy in data set [2] was -25.3 kcal/mol.
With GTCTGCGAAAGCAAAGAC ((((((....)))..))), the Tm in data set [1] is 50.1 °C. Besides, in data set [2], the folding enthalpy was -19.1 kcal/mol.
The corresponding values for GATCAGCATGCTGATC ((((((....)))))) are 60.8 °C and -47.5 kcal/mol.
For GTCAGAGGAAACTCTGAC (((((((....))))))), in that order: 61.7 °C and -37.9 kcal/mol.
For GTCCGCCCGAAAGGGGAC (((..(((....)))))), in that order: 47.3 °C and -18.7 kcal/mol.
As to GCAACCGGAAACAGTTGC (((((.(....).))))), in data set [1], the Tm was 45.7 °C. The folding enthalpy in data set [2] is -31.7 kcal/mol.
Turning to GTCAGACGAAAGTCCGAC (((.(((....))).))), the Tm in data set [1] was 48.6 °C. Besides, the folding enthalpy in data set [2] was -26.5 kcal/mol.
For GAGGAACGAAAGTTGCTC (((.(((....))).))), in that order: 53.9 °C and -47.7 kcal/mol.
For GCCGAGGGAAACCCCGGC ((((.((....)).)))), in that order: 59.9 °C and -40.2 kcal/mol.
The corresponding values for GACCGGCGAAAGCCAGTC (((.(((....))).))) are 50.7 °C and -20.2 kcal/mol.
Regarding GCCTTGCGAAAGCTCGGC (((..((....))..))), in data set [1], the Tm was 53.1 °C. Besides, the folding enthalpy in data set [2] was -21.9 kcal/mol.
For GATCCTCGAAAGGATC ((((((....)))))), in that order: 50.4 °C and -37.2 kcal/mol.
The corresponding values for GGAGGAGAAATCCTCC ((((((....)))))) are 54.4 °C and -40.8 kcal/mol.
Turning to GTCACCGAAAGGTCAGAC ((((((....)))..))), the Tm in data set [1] turned out to be 32.2 °C. Besides, the folding enthalpy in data set [2] is -14.5 kcal/mol.
For GCCGGGCGAAAGCCTCGC ((..(((....)))..)), in that order: 48.3 °C and -11.1 kcal/mol.
As to GGATTCCCGAAAGGGTCC (((..(((....)))))), in data set [1], the Tm stood at 39.3 °C. Further, the folding enthalpy in data set [2] is -14.6 kcal/mol.
For the sequence AAAGGGAAACCTTT (((((....))))), the Tm in data set [1] came to 32.2 °C. Moreover, the folding enthalpy in data set [2] was -10 kcal/mol.
As for GCCAGGCGAAAGCACGGC (((..((....))..))), the Tm in data set [1] came to 60.6 °C. Moreover, the folding enthalpy in data set [2] was -18.3 kcal/mol.
On to GATCGGCTACCCGATC ((((((....)))))), for which the Tm in data set [1] worked out at 54.9 °C. In data set [2], the folding enthalpy was -41 kcal/mol.
Take GATCAAAGTTTGATC ((((((...)))))): in data set [1], the Tm came out at 42.7 °C. Moreover, the folding enthalpy in data set [2] was -27.1 kcal/mol.
Consider GTATCGGGAAACTGGTAC (((.(.(....).).))), for which, in data set [1], the Tm stood at 32.3 °C. Also, the folding enthalpy in data set [2] was -17.8 kcal/mol.
The corresponding values for GTACGGGGAAACCCACAC ((..(((....)))..)) are 30.4 °C and -16.3 kcal/mol.
For GATGAGGAAACTCATC ((((((....)))))), in that order: 52.8 °C and -35 kcal/mol.
With GTCAACGAAAGTTAGGAC ((((((....)))..))), the Tm in data set [1] turned out to be 31.8 °C. Besides, the folding enthalpy in data set [2] is -17.1 kcal/mol.
For the sequence GATCACACCTGTGATC ((((((....)))))), the Tm in data set [1] is 57.2 °C. Further, the folding enthalpy in data set [2] was -47.3 kcal/mol.
On to GAGCTACCGAAAGGTCTC (((..(((....)))))), for which the Tm in data set [1] was determined as 27.6 °C. In addition, in data set [2], the folding enthalpy is -13.5 kcal/mol.
Consider GAGTCCCCGAAAGGGCTC (((..(((....)))))), for which the Tm in data set [1] was 44.4 °C. Besides, in data set [2], the folding enthalpy was -19.2 kcal/mol.
As to GTGGCAGGAAACTGCTAC ((.((((....)))).)), in data set [1], the Tm is 53.1 °C. Moreover, the folding enthalpy in data set [2] was -26.4 kcal/mol.
Consider GAGCGCGAAAGCGCACTC ((((((....)))..))), for which, in data set [1], the Tm is 60.4 °C. In data set [2], the folding enthalpy was -10 kcal/mol.
On to GACTGGGCGAAAGCCGTC (((..(((....)))))), for which the Tm in data set [1] came out at 56.1 °C. Moreover, in data set [2], the folding enthalpy was -10.4 kcal/mol.
As to GATTAAGGAAACTTAATC (((((((....))))))), the Tm in data set [1] turned out to be 45.5 °C. In addition, the folding enthalpy in data set [2] is -31.3 kcal/mol.
The corresponding values for GCTAAAGAAATTTAGC ((((((....)))))) are 41.7 °C and -28.8 kcal/mol.
For the sequence GGCGCTCCGAAAGGAGCC (((..(((....)))))), the Tm in data set [1] was 47.8 °C. In addition, the folding enthalpy in data set [2] is -7.43 kcal/mol.
For GCTTCTGAAAAGAAGC ((((((....)))))), in that order: 60 °C and -31.9 kcal/mol.
For the sequence GATCAGAGTCCTGATC ((((((....)))))), the Tm in data set [1] was 47.6 °C. In data set [2], the folding enthalpy was -38.2 kcal/mol.
